Measured values reported in ChEMBL document CHEMBL1159338, “New dimeric naphthopyrones from Aspergillus niger” (J Nat Prod, 2003).
Calls of active or inactive are those of the source. No cut-off for these calls is given here.

Legend:
[1] = target: Telomerase reverse transcriptase (Homo sapiens) (UniProt O14746); assay: Inhibition of human telomerase activity at 100 ug/mL by TRAP assay
Method in brief: (§1)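 TRAP format: DMSO-dissolved samples in a 50 µL mix with HT1080 cell extract, pH 8.3 Tris-HCl/KCl/MgCl2/EGTA/Tween 20 buffer, TS primer, 50 µM each dNTP, 2 U Taq and [32P]dCTP; CX primer held under wax. Extension ran 30 min at 23 °C, then 90 °C for 90 s and 31 PCR cycles. Products were bound to DE-51 paper and scintillation-counted. Inhibition was taken relative to DMSO, minus RNase-treated extract background.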

[2] = target: Telomerase reverse transcriptase (Homo sapiens) (UniProt O14746); assay: Inhibition of human telomerase activity by TRAP assay; settings: concentration not given here; method in brief: as §1
[3] = target: DNA polymerase I, thermostable (Thermus aquaticus) (UniProt P19821); assay: Inhibition of Taq polymerase in RNase treated human HT1080 cells at 100 ug/mL by PCR; type: cell-based; settings: HT-1080
Chain of DNA polymerase I, thermostable (Thermus aquaticus) (P19821 whole entry): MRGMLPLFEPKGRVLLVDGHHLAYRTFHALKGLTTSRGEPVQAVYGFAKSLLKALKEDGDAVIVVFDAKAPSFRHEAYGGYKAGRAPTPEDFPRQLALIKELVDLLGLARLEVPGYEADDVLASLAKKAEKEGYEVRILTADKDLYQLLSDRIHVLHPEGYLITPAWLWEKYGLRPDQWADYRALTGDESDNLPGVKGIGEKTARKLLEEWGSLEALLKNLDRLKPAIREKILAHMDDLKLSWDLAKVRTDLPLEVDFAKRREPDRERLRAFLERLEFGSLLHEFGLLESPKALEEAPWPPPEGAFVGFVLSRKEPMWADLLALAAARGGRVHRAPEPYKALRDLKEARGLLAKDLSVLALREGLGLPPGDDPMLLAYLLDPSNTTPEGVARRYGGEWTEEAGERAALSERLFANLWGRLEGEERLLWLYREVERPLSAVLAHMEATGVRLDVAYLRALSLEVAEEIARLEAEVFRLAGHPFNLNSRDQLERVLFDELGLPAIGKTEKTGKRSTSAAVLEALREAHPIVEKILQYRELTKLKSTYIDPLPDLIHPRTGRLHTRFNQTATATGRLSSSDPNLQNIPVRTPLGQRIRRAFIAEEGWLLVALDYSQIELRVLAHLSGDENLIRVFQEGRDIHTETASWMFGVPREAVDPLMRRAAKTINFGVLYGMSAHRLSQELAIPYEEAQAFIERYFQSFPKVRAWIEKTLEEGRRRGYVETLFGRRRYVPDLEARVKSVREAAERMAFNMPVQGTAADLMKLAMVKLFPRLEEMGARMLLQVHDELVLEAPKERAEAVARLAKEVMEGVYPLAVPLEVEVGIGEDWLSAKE

Chain of Telomerase reverse transcriptase (Homo sapiens) (O14746 whole entry): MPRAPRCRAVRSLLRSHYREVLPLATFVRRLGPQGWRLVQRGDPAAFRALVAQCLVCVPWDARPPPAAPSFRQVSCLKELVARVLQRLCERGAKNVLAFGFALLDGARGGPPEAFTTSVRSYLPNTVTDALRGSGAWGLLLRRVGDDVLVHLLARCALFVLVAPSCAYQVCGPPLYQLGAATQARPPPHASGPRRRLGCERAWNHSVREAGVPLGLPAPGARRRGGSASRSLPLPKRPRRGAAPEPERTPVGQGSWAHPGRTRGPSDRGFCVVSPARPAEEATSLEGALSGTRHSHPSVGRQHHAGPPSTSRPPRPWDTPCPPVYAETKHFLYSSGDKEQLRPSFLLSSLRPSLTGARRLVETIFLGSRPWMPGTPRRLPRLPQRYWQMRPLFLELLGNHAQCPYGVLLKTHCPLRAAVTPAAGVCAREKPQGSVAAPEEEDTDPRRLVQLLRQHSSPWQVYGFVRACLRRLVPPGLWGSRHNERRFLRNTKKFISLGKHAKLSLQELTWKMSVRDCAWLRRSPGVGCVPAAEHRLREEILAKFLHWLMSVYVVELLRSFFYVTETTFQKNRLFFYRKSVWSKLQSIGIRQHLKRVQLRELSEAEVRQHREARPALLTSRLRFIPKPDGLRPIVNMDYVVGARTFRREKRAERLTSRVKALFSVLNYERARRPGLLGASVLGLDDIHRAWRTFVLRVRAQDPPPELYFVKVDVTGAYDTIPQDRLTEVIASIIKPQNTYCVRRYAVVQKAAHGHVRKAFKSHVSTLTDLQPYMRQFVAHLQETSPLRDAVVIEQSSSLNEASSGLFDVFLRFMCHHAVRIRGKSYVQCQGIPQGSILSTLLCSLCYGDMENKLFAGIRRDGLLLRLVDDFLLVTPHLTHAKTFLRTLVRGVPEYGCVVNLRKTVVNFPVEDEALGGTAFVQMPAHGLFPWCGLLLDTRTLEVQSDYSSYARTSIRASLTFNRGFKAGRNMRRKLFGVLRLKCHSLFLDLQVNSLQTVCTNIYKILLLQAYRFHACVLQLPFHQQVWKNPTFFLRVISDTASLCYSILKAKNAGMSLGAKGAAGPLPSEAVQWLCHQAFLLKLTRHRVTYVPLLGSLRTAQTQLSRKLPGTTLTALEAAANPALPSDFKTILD

SMILES | Activity [1] | inhibition [2] [%] | inhibition [3] [%]
COc1cc(OC)c2c(c1)c(-c1c(OC)cc3cc4oc(C)cc(=O)c4c(O)c3c1OC)c(O)c1c(=O)cc(C)oc12 | inactive |  | 
COc1cc(OC)c2c(O)c3c(=O)cc(C)oc3c(-c3c(OC)cc4cc5oc(C)cc(=O)c5c(O)c4c3OC)c2c1 | inactive | 52 | 49
COc1cc(OC)c2c(O)c3c(=O)cc(C)oc3c(-c3c(OC)cc4cc(O)c5c(=O)cc(C)oc5c4c3OC)c2c1 | inactive | 40 | 40

Now from value to compound:

Activity [1] | inhibition [2] [%] | inhibition [3] [%] | SMILES
inactive |  |  | COc1cc(OC)c2c(c1)c(-c1c(OC)cc3cc(O)c4c(=O)cc(C)oc4c3c1OC)c(O)c1c(=O)cc(C)oc12
inactive | 41 | 40 | COc1cc(OC)c2c(O)c3c(=O)cc(C)oc3c(-c3c(O)cc4cc(O)c5c(=O)cc(C)oc5c4c3OC)c2c1
